Reference: ChEMBL document CHEMBL5154715, “Phenolic Lipids Derived from Cashew Nut Shell Liquid to Treat Metabolic Diseases” (J Med Chem, 2022)
Activity calls are given as the source filed them.

Assays:
Danio rerio [1] = test: In vivo agonist activity at human GFP-tagged PPARgamma in transgenic zebrafish assessed as increase in GFP expression in CNS at 1 uM measured after 14 days by microscopy; assay type: functional, organism-based; settings: time 14.0 day
Danio rerio [2] = test: In vivo agonist activity at human GFP-tagged PPARalpha in transgenic zebrafish assessed as increase in GFP expression in muscle at 1.5 uM measured after 14 hrs by microscopy
Danio rerio [3] = test: In vivo agonist activity at human GFP-tagged PPARalpha in transgenic zebrafish assessed as increase in GFP expression in brain at 1.5 uM measured after 14 hrs by microscopy
Danio rerio [4] = test: In vivo agonist activity at human GFP-tagged PPARgamma in transgenic zebrafish assessed as increase in GFP expression in muscle at 1 uM measured after 14 days by microscopy; assay type: functional, organism-based; settings: time 14.0 day
Danio rerio [5] = test: In vivo agonist activity at human GFP-tagged PPARalpha in transgenic zebrafish assessed as increase in GFP expression in yolk sac at 1.5 uM measured after 14 hrs by microscopy
Danio rerio [6] = test: In vivo agonist activity at human GFP-tagged PPARalpha in transgenic zebrafish assessed as increase in GFP expression in heart at 1.5 uM measured after 14 hrs by microscopy
Danio rerio [7] = test: In vivo agonist activity at human GFP-tagged PPARalpha in transgenic zebrafish assessed as increase in GFP expression in retina at 5 uM measured after 14 hrs by microscopy
Danio rerio [8] = test: In vivo agonist activity at human GFP-tagged PPARalpha in transgenic zebrafish assessed as increase in GFP expression in heart at 5 uM measured after 14 hrs by microscopy
[9] = molecular target: T1, Peroxisome proliferator-activated receptor alpha (Mus musculus) (UniProt P23204); test: Agonist activity at human PPARalpha in mouse hepatocytes assessed as induction of Pdk4 mRNA expression at 50 uM incubated for 16 hrs by quantitative real-time PCR analysis; assay type: cell-based; settings: Hepatocyte, filed as agonist
T1 sequence (whole entry): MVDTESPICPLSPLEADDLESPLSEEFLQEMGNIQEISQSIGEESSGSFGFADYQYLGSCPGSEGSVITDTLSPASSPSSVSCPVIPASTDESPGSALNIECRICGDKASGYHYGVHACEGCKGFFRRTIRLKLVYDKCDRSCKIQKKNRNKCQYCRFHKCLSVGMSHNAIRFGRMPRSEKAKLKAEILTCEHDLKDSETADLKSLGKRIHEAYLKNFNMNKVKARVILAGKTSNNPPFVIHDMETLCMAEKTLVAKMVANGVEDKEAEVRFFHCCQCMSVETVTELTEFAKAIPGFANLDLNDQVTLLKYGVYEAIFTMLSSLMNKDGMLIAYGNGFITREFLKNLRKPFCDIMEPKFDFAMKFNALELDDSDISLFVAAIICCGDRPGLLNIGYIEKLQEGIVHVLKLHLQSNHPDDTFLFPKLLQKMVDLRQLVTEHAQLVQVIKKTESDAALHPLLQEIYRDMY
How it was run: (§1)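 Collagenase-perfused mouse primary hepatocytes from WT mice, plated 2 h in attachment medium, overnight in M199 with 5% charcoal-stripped FBS and 1 nM insulin. Treated next day in serum-free M199 with 50 μM compound for 16 h. RNA qPCR (SYBR Green), comparative Ct method.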

[10] = molecular target: T1, Peroxisome proliferator-activated receptor alpha (Mus musculus); test: Agonist activity at human PPARalpha in mouse hepatocytes assessed as induction of cd36 mRNA expression at 50 uM incubated for 16 hrs by quantitative real-time PCR analysis; assay type: cell-based; settings: Hepatocyte, filed as agonist; how it was run: as §1
Danio rerio [11] = test: In vivo agonist activity at human GFP-tagged PPARalpha in transgenic zebrafish assessed as increase in GFP expression in CNS at 5 uM measured after 14 hrs by microscopy
[12] = molecular target: T1, Peroxisome proliferator-activated receptor alpha (Mus musculus); test: Agonist activity at human PPARalpha in mouse hepatocytes assessed as induction of Fgf21 mRNA expression at 50 uM incubated for 16 hrs by quantitative real-time PCR analysis; assay type: cell-based; settings: Hepatocyte, filed as agonist; how it was run: as §1
Danio rerio [13] = test: In vivo agonist activity at human GFP-tagged PPARalpha in transgenic zebrafish assessed as increase in GFP expression in muscle at 5 uM measured after 14 hrs by microscopy
[14] = molecular target: T1, Peroxisome proliferator-activated receptor alpha (Mus musculus); test: Agonist activity at human PPARalpha in mouse hepatocytes assessed as induction of fabp1 mRNA expression at 50 uM incubated for 16 hrs by quantitative real-time PCR analysis; assay type: cell-based; settings: Hepatocyte, filed as agonist; how it was run: as §1
Danio rerio [15] = test: In vivo agonist activity at human GFP-tagged PPARalpha in transgenic zebrafish assessed as increase in GFP expression in epidermis at 5 uM measured after 14 hrs by microscopy

Measured: Activity

Cc1cc(SCc2sc(-c3ccc(C(F)(F)F)c(F)c3)nc2C)ccc1OCC(=O)O
active: Danio rerio [1] | Danio rerio [2] | Danio rerio [3] | Danio rerio [4] | Danio rerio [5] | Danio rerio [6]

Cc1cccc(Nc2cc(Cl)nc(SCC(=O)O)n2)c1C
not listed: Danio rerio [1] | Danio rerio [2] | Danio rerio [3] | Danio rerio [4] | Danio rerio [5] | Danio rerio [6]
active: all other assays above
